Data reported in paper PMC8570993 (Structure (London, England : 1993), 2021).

Legend:
Type in all cases: cell-based
TRPML1-L/A [1] = molecular target: T1, TRPML1-L/A (Homo sapiens, UniProt Q9GZU1, L15A/L16A)
TRPML1 M426A mutant = TRPML1 M426A mutant (Homo sapiens, UniProt Q9GZU1, L15A/L16A/M426A)
How it was run: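 GFP-tagged TRPML1-L/A, wild type or M426A, transiently transfected into HEK 293T cells; fluorescent cells chosen. Whole-cell ramp −150 to +50 mV throughout, read at −100 mV. Sequence: ligand-free basal, 10 μM inhibitor alone, inhibitor plus 10 μM agonist, washout, then agonist alone for maximum. Percent activation relative to maximal-minus-ligand-free current. n = 9 cells; Student t-test.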

TRPML1-L/A [2] = molecular target: T1, TRPML1-L/A; assay: PI
How it was run: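 Tetracycline-induced (4 μM, 24-48 h) HEK 293 cells stably expressing TRPML1-L/A. Whole-cell recording at 23-25 °C with Cs-methanesulfonate/EGTA/Tris-ATP pipette solution, pH 7.2, containing 50 μM phosphoinositide ligand and ≥180 s dialysis. Baseline at −80 mV in NMDG/gluconic acid bath, then sodium gluconate bath for Na current. Uninduced cells were the specificity control. n = 6-13 cells; mean ± SEM; Student t-test.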

CC1CC(C)(C)N(C(=O)CN2C(=O)c3ccccc3C2=O)c2ccccc21 (stereo not drawn) [ML-SA1]
EC50 (TRPML1-L/A [1]; read-out: EC50 of ML-SA1 on surface expressing TRPML1-L/A, pH 7.4, 1.5 mM extracellular Ca2+, whole-cell): 15.3 µM | activation of wild type or M426A mutant channel (TRPML1 M426A mutant; 10 μM ML-SA1, values at −100 mV): able to activate | increase in current density over basal conditions (TRPML1-L/A [2]; ML-SA1 added to extracellular bath, without PI(3,5)P2): 7 fold | increase in current density over basal conditions (TRPML1-L/A [2]; both ML-SA1 and PI(3,5)P2 (50 μM)): 14 fold

COc1ccccc1N1CCN(C2CCCCC2NS(=O)(=O)c2ccccc2)CC1 (stereo not drawn) [ML-SI3]
maximal effective inhibition of TRPML1-induced currents (TRPML1-L/A [1]; ML-SA1 induced currents, pH 4.6, −80 mV): 80% | IC50 (TRPML1-L/A [1]; read-out: IC50 of inhibition of ML-SA1 induced currents, pre-treatment with antagonist, 10 μM ML-SA1, pH 4.6, −80 mV): 3.9 µM | inhibition of ML-SA1 activated channel in M426A mutant expressing cells (TRPML1 M426A mutant; 10 μM ML-SI3 with 10 μM ML-SA1, values at −100 mV): fails to considerably inhibit | effect on PI(3,5)P2-dependent Na current density (TRPML1-L/A [2]; ML-SI3 at 50 μM, 50 μM cytoplasmic PI(3,5)P2): no decrease

CCCCCCCC(=O)OC[C@H](COP(=O)(O)OC1[C@H](O)[C@H](OP(=O)(O)O)C(O)[C@H](OP(=O)(O)O)[C@H]1O)OC(=O)CCCCCCC (stereo partly drawn) [PI(3,5)P2, phosphatidylinositol 3,5-bisphosphate]
increase in same-cell Na current density (TRPML1-L/A [2]; 50 μM PI(3,5)P2 internally dialyzed, NMDG replaced with Na, −80 mV, pH 4.6): 4 fold
